Data on four compounds can be found in paper PMC5554713 (ChemMedChem, 2017).

As a reminder, the inhibition is how much of the control response was suppressed. What is called IC50 is the concentration at which inhibition is half-maximal. As usually defined, the Ki is a measure of affinity in units of concentration, obtained from inhibition or displacement.

Assay [1] addresses T1, CaMKIIδ (Homo sapiens, UniProt Q13557). In kind it is biochemical. As to conditions: read-out: inhibition of CaMKIIδ enzyme activity.
Assay [2] addresses T1, CaMKIIδ. The assay can be described thus: Radiometric kinase assay. In kind it is biochemical. In a few lines:
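Outsourced radiometric assay using conventional filter-binding, which directly measures kinase catalytic activity toward a specific substrate. Run as a concentration-dependent study.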

The next assay concerns the target α subtype of CaMKII. As to conditions: cited from earlier work; for kinase activity, α subtype of CaMKII: at 0.5 μM.
The subject of a further assay is γ subtype of CaMKII. As to conditions: cited from earlier work; for activity against γ subtype of CaMKII: at 1 μM; for inhibition of γ subtype of CaMKII: at 10 μM.
Assay [3] concerns the target δ subtype of CaMKII. The conditions noted are these: cited from earlier work; for kinase activity, δ subtype of CaMKII: at 0.5 μM.
Assay [4] relates to δ subtype of CaMKII. The conditions noted are these: cited from earlier work; for activity against δ subtype of CaMKII: at 1 μM; for inhibition of δ subtype of CaMKII: at 10 μM.
For the next assay, the target named is CaMKII. As to conditions: cited from earlier work.
The target of assay [5] is β subtype of CaMKII. As to conditions: cited from earlier work; for kinase activity, β subtype of CaMKII: at 0.5 μM.
For assay [6], the system named is β subtype of CaMKII. As to conditions: cited from earlier work; for activity against β subtype of CaMKII: at 1 μM; for inhibition of β subtype of CaMKII: at 10 μM.
The target in the next assay is CaMKIIγ. As to conditions: at 0.5 μM; cited from earlier work.
The subject of another assay is 300 kinases. The conditions noted are these: at 0.5 μM; cited from earlier work.

As to `CCN(CC)CCCC(C)Nc1nc(/C=C/c2ccccc2)nc2cc(Cl)ccc12` (stereo not shown) [Compound 1, (E)-N4-(7-chloro-2-styrylquinazolin-4-yl)-N1,N1-diethylpentane-1,4-diamine], the inhibition at 50 µM on CaMKIIδ [1] was ≥ 50%. Moreover, at CaMKIIδ [2], the IC50 was ~5000 nM. Besides, at CaMKIIδ [2] (concentration-dependent study, radiometric assay), the “IC50 for inhibition of CaMKIIδ enzyme activity” value is “single-digit micromolar”.
For `CN([C@@H](Cc1ccc(OS(=O)(=O)c2cccc3cnccc23)cc1)C(=O)N1CCN(c2ccccc2)CC1)S(=O)(=O)c1cccc2cnccc12` [KN-62], the “kinase activity, α subtype of CaMKII” value at α subtype of CaMKII is on record as 90%. Also, in the assay with γ subtype of CaMKII, the “activity against γ subtype of CaMKII” value is “Neither compound showed activity” and the “inhibition of γ subtype of CaMKII” value was 13%. Moreover, the “kinase activity, δ subtype of CaMKII” value on δ subtype of CaMKII [3] is given as 90%. Moreover, in the assay with δ subtype of CaMKII [4], the “activity against δ subtype of CaMKII” value is “Neither compound showed activity” and the “inhibition of δ subtype of CaMKII” value is 9%. Further, on CaMKII, the Ki is 900 nM. Besides, the “kinase activity, β subtype of CaMKII” value on β subtype of CaMKII [5] was 90%. Further, in the assay on β subtype of CaMKII [6], the “activity against β subtype of CaMKII” value is “Neither compound showed activity” and the “inhibition of β subtype of CaMKII” value is given as 22%. The “kinase activity, γ subtype of CaMKII” value at CaMKIIγ is 90%.
Consider `COc1ccc(S(=O)(=O)N(CCO)c2ccccc2CN(C)CC=Cc2ccc(Cl)cc2)cc1` [KN-93], for which the “kinase activity, α subtype of CaMKII” value at α subtype of CaMKII is recorded as 90%. Moreover, in the assay on γ subtype of CaMKII, the “activity against γ subtype of CaMKII” value is on record as “Neither compound showed activity” and the “inhibition of γ subtype of CaMKII” value is given as 33%. For the same compound, the “kinase activity, δ subtype of CaMKII” value at δ subtype of CaMKII [3] was 90%. In the assay on δ subtype of CaMKII [4], the “activity against δ subtype of CaMKII” value is listed as “Neither compound showed activity” and the “inhibition of δ subtype of CaMKII” value is given as 53%. Moreover, in the assay with CaMKII, the IC50 was 1000 to 4000 nM and the Ki was 370 nM. In addition, the “kinase activity, β subtype of CaMKII” value at β subtype of CaMKII [5] is 90%. Besides, in the assay with β subtype of CaMKII [6], the “activity against β subtype of CaMKII” value is listed as “Neither compound showed activity” and the “inhibition of β subtype of CaMKII” value is 80%. In addition, the “kinase activity, γ subtype of CaMKII” value at CaMKIIγ is listed as 90%.
For `CN(C)S(=O)(=O)c1ccc2c(c1)/C(=C/c1cc3c([nH]1)CCCC3)C(=O)N2` [SU6656], the “inhibition of kinase activity, α subtype of CaMKII” value with α subtype of CaMKII (at 0.5 μM in the RBC study) is ~ 30%. The “inhibition of kinase activity, δ subtype of CaMKII” value with δ subtype of CaMKII [3] (at 0.5 μM in the RBC study) was ~ 30%. Also, in the assay on 300 kinases, the “number of different kinases with more than 60 percent inhibition” value was 38 kinases and the “number of different kinases with more than 80 percent inhibition” value is 19 kinases. The “inhibition of kinase activity, β subtype of CaMKII” value in the assay on β subtype of CaMKII [5] (at 0.5 μM in the RBC study) is given as ~ 30%.
